What was measured:
NCI-N87 = experiment: Antiproliferative activity against human NCI-N87 cells after 72 hrs by MTT assay; format: functional, cell-based; conditions: NCI-N87, 72 h
[1] = AUC (0 to 4 hrs) in BALB/c mouse at 50 mg/kg, po; format: ADME, organism-based; set-up: time < 4 hr, dose 50 mg/kg, route oral; conditions: plasma
[2] = Metabolic stability in mouse liver microsomes assessed per mg of protein at 10 uM after 10 mins; format: ADME, Microsome
How it was run: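 Mouse liver microsomes incubated with compound at 10 µM for 10 min; metabolic rate expressed as nmol/min/mg protein.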

[3] = target: Epidermal growth factor receptor (Homo sapiens, UniProt P00533); experiment: Inhibition of human recombinant HER1 expressed in Sf9 cells by liquid scintillation counting
Epidermal growth factor receptor, sequence (P00533 whole entry): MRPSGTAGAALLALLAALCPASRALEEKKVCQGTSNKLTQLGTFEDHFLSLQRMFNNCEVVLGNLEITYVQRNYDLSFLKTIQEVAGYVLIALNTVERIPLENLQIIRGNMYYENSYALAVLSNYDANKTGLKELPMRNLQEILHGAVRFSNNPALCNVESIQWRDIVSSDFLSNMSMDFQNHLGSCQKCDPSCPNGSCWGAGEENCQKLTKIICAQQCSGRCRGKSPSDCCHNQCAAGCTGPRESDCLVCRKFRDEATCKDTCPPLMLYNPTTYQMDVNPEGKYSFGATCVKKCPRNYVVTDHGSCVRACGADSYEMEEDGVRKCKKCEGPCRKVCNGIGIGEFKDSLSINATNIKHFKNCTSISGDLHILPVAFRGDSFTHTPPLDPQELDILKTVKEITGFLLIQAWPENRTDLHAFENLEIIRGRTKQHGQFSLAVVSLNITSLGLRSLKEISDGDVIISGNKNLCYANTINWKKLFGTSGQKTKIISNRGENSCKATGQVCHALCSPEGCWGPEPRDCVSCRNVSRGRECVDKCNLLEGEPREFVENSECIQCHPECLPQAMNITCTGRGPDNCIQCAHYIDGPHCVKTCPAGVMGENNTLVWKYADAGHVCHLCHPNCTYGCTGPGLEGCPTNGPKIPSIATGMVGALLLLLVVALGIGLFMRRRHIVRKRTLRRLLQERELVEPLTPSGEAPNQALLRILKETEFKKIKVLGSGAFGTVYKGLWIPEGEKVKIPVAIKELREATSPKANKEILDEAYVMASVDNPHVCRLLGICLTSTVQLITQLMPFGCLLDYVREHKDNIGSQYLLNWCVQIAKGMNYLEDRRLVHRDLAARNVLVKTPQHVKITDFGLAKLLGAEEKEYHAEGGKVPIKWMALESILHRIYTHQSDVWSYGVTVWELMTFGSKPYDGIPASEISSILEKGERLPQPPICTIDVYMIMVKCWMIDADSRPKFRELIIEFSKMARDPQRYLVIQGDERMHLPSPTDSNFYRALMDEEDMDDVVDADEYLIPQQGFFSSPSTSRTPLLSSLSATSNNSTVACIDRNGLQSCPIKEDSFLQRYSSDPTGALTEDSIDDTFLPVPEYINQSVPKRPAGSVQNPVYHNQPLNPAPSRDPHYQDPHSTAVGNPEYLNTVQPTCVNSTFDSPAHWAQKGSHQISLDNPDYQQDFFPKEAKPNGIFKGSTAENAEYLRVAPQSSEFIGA

[4] = Cmax in BALB/c mouse at 50 mg/kg, po; format: ADME, organism-based; set-up: dose 50 mg/kg, route oral; conditions: in vivo
BT-474 = experiment: Antiproliferative activity against human BT474 cells after 72 hrs by MTT assay; format: functional, cell-based; conditions: BT-474, 72 h
How it was run: (§1)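 Cell proliferation IC50 reported as the mean of three independent determinations. BT474 is a breast line (HER2+++/HER1+); A2780 serves as a HER-independent control.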

[5] = Antiproliferative activity against mouse SAL2 cells after 72 hrs by MTT assay; format: functional, cell-based; conditions: SAL2, 72 h
[6] = target: Receptor tyrosine-protein kinase erbB-2 (Homo sapiens, UniProt P04626); experiment: Inhibition of human recombinant HER2 expressed in Sf9 cells by liquid scintillation counting
Receptor tyrosine-protein kinase erbB-2, sequence (P04626 whole entry): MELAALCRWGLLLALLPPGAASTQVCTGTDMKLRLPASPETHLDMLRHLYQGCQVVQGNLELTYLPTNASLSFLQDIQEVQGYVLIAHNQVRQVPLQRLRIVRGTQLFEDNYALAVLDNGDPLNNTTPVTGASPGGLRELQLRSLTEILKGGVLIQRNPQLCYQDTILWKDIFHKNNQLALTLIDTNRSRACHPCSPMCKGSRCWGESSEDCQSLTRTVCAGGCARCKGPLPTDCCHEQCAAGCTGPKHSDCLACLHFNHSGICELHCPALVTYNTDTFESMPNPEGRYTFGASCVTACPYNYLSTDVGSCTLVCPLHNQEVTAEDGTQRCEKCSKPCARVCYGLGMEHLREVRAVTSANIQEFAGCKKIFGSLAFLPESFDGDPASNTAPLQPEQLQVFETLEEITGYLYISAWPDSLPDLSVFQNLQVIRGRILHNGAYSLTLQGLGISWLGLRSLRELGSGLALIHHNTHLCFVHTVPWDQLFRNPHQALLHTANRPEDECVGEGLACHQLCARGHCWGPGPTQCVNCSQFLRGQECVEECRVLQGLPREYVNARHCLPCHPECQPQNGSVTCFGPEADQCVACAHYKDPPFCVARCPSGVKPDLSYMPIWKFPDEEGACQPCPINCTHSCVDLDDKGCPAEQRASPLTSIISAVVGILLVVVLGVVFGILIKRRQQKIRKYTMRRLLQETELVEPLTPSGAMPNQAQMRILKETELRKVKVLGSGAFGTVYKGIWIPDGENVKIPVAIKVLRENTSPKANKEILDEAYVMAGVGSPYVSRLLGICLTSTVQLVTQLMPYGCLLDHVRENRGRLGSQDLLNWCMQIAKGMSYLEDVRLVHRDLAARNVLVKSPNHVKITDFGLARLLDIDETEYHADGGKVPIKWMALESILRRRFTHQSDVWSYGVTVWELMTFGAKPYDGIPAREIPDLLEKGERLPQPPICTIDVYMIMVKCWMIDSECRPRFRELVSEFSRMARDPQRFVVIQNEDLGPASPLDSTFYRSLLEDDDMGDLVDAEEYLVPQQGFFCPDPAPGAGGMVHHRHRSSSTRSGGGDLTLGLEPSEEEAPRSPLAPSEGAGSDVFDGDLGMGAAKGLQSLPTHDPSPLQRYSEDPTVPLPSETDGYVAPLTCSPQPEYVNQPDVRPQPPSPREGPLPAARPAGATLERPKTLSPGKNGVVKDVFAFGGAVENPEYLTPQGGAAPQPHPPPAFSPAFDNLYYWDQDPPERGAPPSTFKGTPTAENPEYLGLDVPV

Mus musculus = experiment: Plasma concentration in BALB/c mouse at 50 mg/kg, po; format: ADME, organism-based; set-up: dose 50 mg/kg, route oral; conditions: in vivo
How it was run: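 Compound given orally at 50 mg/kg as a solution in PEG400/Tween80/water (40:10:50) to three Balb/C mice. Plasma sampled over 4 h after dosing; AUC(0-4h), Cmax and 4 h concentration reported.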

A2780 = experiment: Antiproliferative activity against human A2780 cells after 72 hrs by MTT assay; format: functional, cell-based; conditions: A2780, 72 h; how it was run: as §1

Compound | IC50 (NCI-N87) [nM] | AUC(0-t) at 4 h [1] [µM·h] | Stability [2] [nmol/min] | IC50 [3] [nM] | Cmax [4] [nM] | IC50 (BT-474) [nM] | IC50 [5] [nM] | IC50 [6] [nM] | concentration (Mus musculus) [nM] | IC50 (A2780) [nM]
CCC1=C2C(Nc3ccc4c(cnn4Cc4ccccc4)c3)=NC=NC2N=C1NC(=O)OCCN1CCCCC1 (centres undefined) | 390 | 5.5 | 0.27 | 38 | 1700 | 310 | 380 | 28 | 1300 | –
CCC1=C2C(Nc3ccc4c(cnn4Cc4ccccc4)c3)=NC=NC2N=C1NC(=O)OCCC1CCNCC1 (centres undefined) | 210 | 0.53 | – | 44 | 250 | 130 | 490 | 37 | 110 | –
CCC1=C2C(Nc3ccc4c(cnn4Cc4ccccc4)c3)=NC=NC2N=C1NC(=O)OCCN1CCOCC1 (centres undefined) | 520 | 29 | – | 111 | 11000 | 550 | 500 | 77 | 4900 | –
CCC1=C2C(Nc3ccc4c(cnn4Cc4ccccc4)c3)=NC=NC2N=C1NC(=O)OCC1CCCNC1 (centres undefined) | 320 | 3.6 | – | 38 | 1200 | 310 | 480 | 29 | 1200 | 3900
CCC1=C2C(Nc3ccc4c(cnn4Cc4ccccc4)c3)=NC=NC2N=C1NC(=O)OCCN1CCNCC1 (centres undefined) | 100 | 0.62 | 0.1 | 21 | 300 | 71 | 250 | 18 | 300 | –
CCC1=C2C(Nc3ccc4c(cnn4Cc4ccccc4)c3)=NC=NC2N=C1NC(=O)O[C@H]1CC[C@@](C)(N)CC1 (some centres undefined) | 170 | 1.76 | 0.02 | 19 | 480 | 130 | 370 | 20 | 460 | 5220
CCC1=C2C(Nc3ccc4c(cnn4Cc4ccccc4)c3)=NC=NC2N=C1NC(=O)OCC1CCCCN1 (centres undefined) | 430 | 7.2 | – | 45 | 2300 | 470 | 250 | 30 | 2300 | 4750
CCC1=C2C(Nc3ccc4c(cnn4Cc4ccccc4)c3)=NC=NC2N=C1NC(=O)OCCn1ccnc1 (centres undefined) | 980 | 36 | – | 40 | 9900 | 860 | 460 | 44 | 9900 | > 5000
CCC1=C2C(Nc3ccc4c(cnn4Cc4cccc(F)c4)c3)=NC=NC2N=C1NC(=O)OC[C@@H]1COCCN1 (some centres undefined) | 340 | 16.2 | 0.01 | 23 | 5100 | 190 | 230 | 22 | 5100 | 8070
CCc1c(NC(=O)OC[C@@H]2COCCN2)cn2ncnc(Nc3ccc4c(cnn4Cc4ccccc4)c3)c12 | 350 | 11 | 0.14 | 33 | 3500 | 420 | 170 | 21 | 2600 | 4510
CCC1=C2C(Nc3ccc4c(cnn4Cc4ccccc4)c3)=NC=NC2N=C1NC(=O)OCC1CCNCC1 (centres undefined) | 170 | 1.3 | – | 30 | 450 | 90 | 130 | 23 | 260 | –
